Among the data in ChEMBL document CHEMBL4330154, “Di- and heptavalent nicotinic analogues to interfere with α7 nicotinic acetylcholine receptors” (Bioorg Med Chem, 2019) are IC50, inhibition and fold change (FC) values, retold here.

Assay type in all cases: cell-based
In test [1] the target is T1, Neuronal acetylcholine receptor subunit alpha-7 (Homo sapiens, UniProt P36544). Put plainly: Antagonist activity at human alpha7 nAChR expressed in Xenopus laevis oocytes assessed as inhibition of ACh-induced inward current at -60 mV holding potential preincubated for 1 min followed by ACh addition by two-microelectrode voltage clamp assay. In short, it runs like this: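 Oocytes expressing human α7 mRNA were clamped at −60 mV on an automated TEVC rig, using electrodes of 50–60 MΩ filled with 1 M KCl/1 M ammonium acetate. The bath was OR2 (88 mM NaCl, 1 mM MgCl₂, 5 mM Hepes, pH 7.6). ACh 100 μM was applied three times with 4 min washes between. Each oocyte then got a 1 min compound preincubation followed by 100 μM ACh plus the same compound concentration. IC50 came from a Hill fit of the fractional current.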
T1 sequence (P36544 whole entry): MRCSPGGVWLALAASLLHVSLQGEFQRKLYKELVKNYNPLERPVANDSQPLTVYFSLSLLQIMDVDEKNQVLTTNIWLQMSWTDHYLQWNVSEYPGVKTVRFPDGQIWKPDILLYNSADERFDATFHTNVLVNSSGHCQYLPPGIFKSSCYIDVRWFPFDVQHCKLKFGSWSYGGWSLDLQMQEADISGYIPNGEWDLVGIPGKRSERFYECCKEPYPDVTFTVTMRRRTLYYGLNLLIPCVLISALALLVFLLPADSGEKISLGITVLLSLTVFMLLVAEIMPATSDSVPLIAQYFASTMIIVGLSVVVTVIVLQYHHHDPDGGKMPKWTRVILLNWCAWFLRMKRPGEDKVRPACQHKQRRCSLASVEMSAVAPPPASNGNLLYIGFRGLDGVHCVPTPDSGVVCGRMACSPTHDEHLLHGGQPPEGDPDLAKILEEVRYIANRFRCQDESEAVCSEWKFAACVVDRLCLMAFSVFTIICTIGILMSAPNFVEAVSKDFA

Test [2] concerns the target T1, Neuronal acetylcholine receptor subunit alpha-7. Description: Antagonist activity at human alpha7 nAChR expressed in Xenopus laevis oocytes assessed as inhibition of ACh-induced inward current at -60 mV holding potential preincubated for 1 min followed by ACh addition by two-microelectrode voltage clamp assay relative to 2-(2-(2-(2-(4-(5-(1-methylpyrrolidin-2-yl)pyridin-3-yl)-1H-1,2,3-triazol-1-yl)ethoxy)ethoxy)ethoxy)ethanol.

The target is the same in test [3]. Description: Antagonist activity at human alpha7 nAChR expressed in Xenopus laevis oocytes assessed as inhibition of ACh-induced inward current at -60 mV holding potential preincubated for 1 min followed by ACh addition by two-microelectrode voltage clamp assay relative to cyclodextrin reference compound. Summed up:
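Human α7 mRNA expressed in Xenopus oocytes; automated two-electrode voltage clamp at -60 mV holding, electrodes filled with 1 M KCl/1 M ammonium acetate; OR2 buffer (88 mM NaCl, 1 mM MgCl2, 5 mM Hepes, pH 7.6). Three 100 μM ACh applications spaced by 4 min washes; 1 min compound preincubation, then 100 μM ACh plus compound. IC50 from fit F = 1/[1+([X]/IC50)^nH].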

The structures appear in SMILES notation.

Take `CN1CCCC1c1cncc(-c2cn(CCOCCOCCOCCOCCOCCOCCOCCOCCOCCOCCOCCn3cc(-c4cncc(C5CCCN5C)c4)nn3)nn2)c1` (configuration not stated): in test [1], the IC50 was found to be 300 µM and the inhibition entry is “Dose-dependent effect”. Also, the fold change (FC) in test [2] is 0.32.
Turning to `CN1CCCC1c1cncc(-c2cn(CCOCCOCCOCCOCCOCCOCCOCCOCCOCCOCCOCCOCCOCCOCCOCCOCCOCCOCCOCCOCCOCCOCCOCCOCCOCCOCCOCCn3cc(-c4cncc(C5CCCN5C)c4)nn3)nn2)c1` (configuration not stated), in test [1], the IC50 worked out at 21 µM and the inhibition entry is “Dose-dependent effect”. The fold change (FC) in test [2] came out at 4.6.
On the same counts, the results for `CN1CCCC1c1cncc(-c2cn(CCOCCOCCOCCn3cc(-c4cncc(C5CCCN5C)c4)nn3)nn2)c1` (configuration not stated) are 12 µM, “Dose-dependent effect” and 8.1.
Regarding `CN1CCCC1c1cncc(-c2cn(CCOCCOCCOCCO)nn2)c1` (configuration not stated), in test [1], the half-inhibitory concentration (IC50) came to 195 µM and the inhibition result is “Dose-dependent effect”.
For the compound `CN1CCCC1c1cncc(-c2cn(CCOCCOCCOCCOCCOCCOCCOCCOCCOCCOCCOCCOCCOCCOCCOCCOCCOCCOCCOCCn3cc(-c4cncc(C5CCCN5C)c4)nn3)nn2)c1` (configuration not stated), in test [1], the IC50 worked out at 160 µM and the inhibition entry was “Dose-dependent effect”. The fold change (FC) in test [2] was 0.61.
With `CN1CCCC1c1cncc(-c2cn(C[C@H]3O[C@@H]4O[C@H]5[C@H](O)[C@@H](O)[C@@H](O[C@H]6[C@H](O)[C@@H](O)[C@@H](O[C@H]7[C@H](O)[C@@H](O)[C@@H](O[C@H]8[C@H](O)[C@@H](O)[C@@H](O[C@H]9[C@H](O)[C@@H](O)[C@@H](O[C@H]%10[C@H](O)[C@@H](O)[C@@H](O[C@H]3[C@H](O)[C@H]4O)O[C@@H]%10Cn3cc(-c4cncc(C%10CCCN%10C)c4)nn3)O[C@@H]9Cn3cc(-c4cncc(C9CCCN9C)c4)nn3)O[C@@H]8Cn3cc(-c4cncc(C8CCCN8C)c4)nn3)O[C@@H]7Cn3cc(-c4cncc(C7CCCN7C)c4)nn3)O[C@@H]6Cn3cc(-c4cncc(C6CCCN6C)c4)nn3)O[C@@H]5Cn3cc(-c4cncc(C5CCCN5C)c4)nn3)nn2)c1` (some centres not stated), in test [1], the IC50 amounted to 196 µM and the inhibition entry was “Dose-dependent effect”. Besides, in test [3], the fold change (FC) was found to be 0.14.
For the compound `CN1CCCC1c1cncc(-c2cn(C[C@H]3O[C@@H]4O[C@H]5[C@H](O)[C@@H](O)[C@@H](O[C@H]6[C@H](O)[C@@H](O)[C@@H](O[C@H]7[C@H](O)[C@@H](O)[C@@H](O[C@H]8[C@H](O)[C@@H](O)[C@@H](O[C@H]9[C@H](O)[C@@H](O)[C@@H](O[C@H]%10[C@H](O)[C@@H](O)[C@@H](O[C@H]3[C@H](O)[C@H]4O)O[C@@H]%10CO)O[C@@H]9CO)O[C@@H]8CO)O[C@@H]7CO)O[C@@H]6CO)O[C@@H]5CO)nn2)c1` (some centres not stated), in test [1], the IC50 was 56 µM and the inhibition entry is “Dose-dependent effect”.
For `CN1CCCC1c1cncc(-c2cn(CCOCCOCCOCCOCCOCCOCCOCCn3cc(-c4cncc(C5CCCN5C)c4)nn3)nn2)c1` (configuration not stated), in test [1], the IC50 came out at 611 µM and the inhibition result is “Dose-dependent effect”. Moreover, the fold change (FC) in test [2] was determined as 0.16.
